ChEMBL document CHEMBL1138329, “Pharmacokinetic/pharmacodynamic model-guided identification of hypoxia-selective 1,2,4-benzotriazine 1,4-dioxides with antitumor activity: the role of extravascular transport” (J Med Chem, 2007)

How the values were obtained:
Mus musculus = assay: Toxicity in ip dosed CD1 mouse; format: organism-based; conditions: in vivo
How it was run: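 MTD in CD-1 homozygous nude mice after single i.p. doses (HCl salts in saline, 5% DMSO/saline or lactate buffer pH 4.0), escalated in 1.33-fold increments. MTD taken as the highest dose causing no death, no body weight loss >15% and no other severe morbidity in any of 6 mice.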

SiHa [1] = assay: Cytotoxicity against human SiHa cells under hypoxic conditions after 4 hrs; format: functional, cell-based
[2] = Cmax in CD1 mouse at 237 umol/kg, ip; format: ADME, organism-based; design: dose 237 umol/kg, route intraperitoneal; conditions: in vivo
How it was run: (§1)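 Single i.p. dose to CD-1 homozygous nude mice, drug as HCl salt in 0.9% saline, 5% DMSO/saline or lactate buffer (pH 4.0). Plasma total drug measured by HPLC at 75 or 100% of MTD (MTD from 1.33-fold dose steps, 6 mice). Noncompartmental analysis gave AUC, Cmax and t1/2.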

HT-29 [3] = assay: Diffusion coefficient, D in HT29 multicellular layers; format: ADME, cell-based; conditions: human
How it was run: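 HT29 multicellular layers were grown 3 days on collagen-coated Teflon membranes, equilibrated 60 min under 95% O2/5% CO2 at 37 °C, then placed in a diffusion chamber. Donor and receiver were sampled up to 5 h and assayed by HPLC. D came from fitting both profiles to a Fickian model with membrane and MCL in series, corrected by support-only Ds.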

SiHa [4] = assay: Ratio of IC50 for SiHa cells under oxic conditions to hypoxic conditions after 4 hrs; format: functional, Homo sapiens
[5] = AUC in CD1 mouse at 237 umol/kg, ip; format: ADME, organism-based; conditions: plasma; how it was run: as §1
HT-29 [6] = assay: Effect on human HT29 cells under hypoxic conditions assessed as drug level causing 10% clonogenic survival; format: functional
How it was run: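 HT29 suspensions (1 or 2 × 10^6 cells/mL) in serum-free medium were stirred under 5% CO2/95% N2 for 90 min. Drug was added from deoxygenated DMSO stock at a level giving about 10% survival at 1 h, and samples were taken up to 3 h. Clonogenic survival (14 days, methylene blue) was fitted with the HPLC concentration–time data, and the 10% survival exposure was interpolated.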

HT-29 [7] = assay: Cytotoxicity against human HT29 cells under hypoxic conditions after 4 hrs; format: functional, cell-based; conditions: HT-29, 4 h
[8] = Half life in CD1 mouse at 237 umol/kg, ip; format: ADME, organism-based; conditions: in vivo; how it was run: as §1
HT-29 [9] = assay: Ratio of IC50 for HT29 cells under oxic conditions to hypoxic conditions after 4 hrs; format: functional, Homo sapiens
[10] = Solubility in culture medium in presence of 5% fetal calf serum; format: physicochemical; conditions: culture medium with 5% fetal calf serum
HT-29 [11] = assay: Antitumor activity against human HT29 cells implanted in CD1 mouse assessed as clonogenic survival at 562 umol/kg, ip after 18 hrs relative to control; format: functional
How it was run: (§2)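 HT29 xenografts in CD-1 homozygous nude mice; single i.p. dose of drug alone, formulated as the HCl salt in 0.9% saline, 5% DMSO/saline or lactate buffer (pH 4.0). Tumors excised 18 h later, dissociated to single-cell suspensions and plated. Clonogens/g of tumor counted; surviving fraction = treated/control clonogens/g.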

[12] = AUC in CD1 mouse at 562 umol/kg, ip; format: ADME, organism-based; conditions: plasma; how it was run: as §1
[13] = Cmax in CD1 mouse at 562 umol/kg, ip; format: ADME, organism-based; design: dose 562 umol/kg, route intraperitoneal; conditions: in vivo; how it was run: as §1
HT-29 [14] = assay: Antitumor activity against human HT29 cells implanted in CD1 mouse at 562 umol/kg, ip administered 5 mins after irradiation by excision assay relative to radiation alone; format: functional
How it was run: (§3)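 Hypoxic-cell excision assay in HT29 xenografts in CD-1 homozygous nude mice. Mice received 20 Gy γ radiation to sterilize oxic tumor cells, then a single i.p. drug dose (HCl salt in saline, 5% DMSO/saline or pH 4.0 lactate buffer) 5 min later. Tumors excised at 18 h and plated for clonogens/g. Log cell kill = log(clonogens/g, radiation only) − log(clonogens/g, radiation plus drug).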

[15] = Half life in CD1 mouse at 562 umol/kg, ip; format: ADME, organism-based; conditions: in vivo; how it was run: as §1
[16] = AUC in CD1 mouse at 421 umol/kg, ip; format: ADME, organism-based; conditions: plasma; how it was run: as §1
[17] = Cmax in CD1 mouse at 421 umol/kg, ip; format: ADME, organism-based; design: dose 421 umol/kg, route intraperitoneal; conditions: in vivo; how it was run: as §1
[18] = Half life in CD1 mouse at 421 umol/kg, ip; format: ADME, organism-based; conditions: in vivo; how it was run: as §1
HT-29 [19] = assay: Antitumor activity against human HT29 cells implanted in CD1 mouse assessed as clonogenic survival at 750 umol/kg, ip after 18 hrs relative to control; format: functional; how it was run: as §2
[20] = AUC in CD1 mouse at 750 umol/kg, ip; format: ADME, organism-based; conditions: plasma; how it was run: as §1
HT-29 [21] = assay: Antitumor activity against human HT29 cells implanted in CD1 mouse at 750 umol/kg, ip administered 5 mins after irradiation by excision assay relative to radiation alone; format: functional; how it was run: as §3
[22] = Half life in CD1 mouse at 750 umol/kg, ip; format: ADME, organism-based; conditions: in vivo; how it was run: as §1
[23] = Cmax in CD1 mouse at 750 umol/kg, ip; format: ADME, organism-based; design: dose 750 umol/kg, route intraperitoneal; conditions: in vivo; how it was run: as §1
[24] = AUC in CD1 mouse at 1000 umol/kg, ip; format: ADME, organism-based; conditions: plasma; how it was run: as §1
HT-29 [25] = assay: Antitumor activity against human HT29 cells implanted in CD1 mouse at 1000 umol/kg, ip administered 5 mins after irradiation by excision assay relative to radiation alone; format: functional; how it was run: as §3
HT-29 [26] = assay: Antitumor activity against human HT29 cells implanted in CD1 mouse assessed as clonogenic survival at 1000 umol/kg, ip after 18 hrs relative to control; format: functional; how it was run: as §2
[27] = Half life in CD1 mouse at 1000 umol/kg, ip; format: ADME, organism-based; conditions: in vivo; how it was run: as §1
[28] = Cmax in CD1 mouse at 1000 umol/kg, ip; format: ADME, organism-based; design: dose 1000 umol/kg, route intraperitoneal; conditions: in vivo; how it was run: as §1

Compound | MTD (Mus musculus) | IC50 (SiHa [1]) | D (HT-29 [3]) | Ratio IC50 (SiHa [4]) | Activity (HT-29 [6]) | IC50 (HT-29 [7]) | Ratio IC50 (HT-29 [9]) | solubility [10] | AUC [24] | LCK (HT-29 [25]) | LCK (HT-29 [26]) | half-life [27] | further results
Cc1ccc2c(c1)[n+]([O-])c(NCCN1CCCCC1)n[n+]2[O-] | 237 µmol/kg | 2200 nM | 7.49e-07 cm²/s | 75 | 9.4 µM·h | 4000 nM | 58 | 45 mM | – | – | – | – | Cmax [2]: 14.9 µM; AUC [5]: 13.8 µM·h; half-life [8]: 16.6 min
[O-][n+]1nc(NCCN2CCOCC2)[n+]([O-])c2ccccc21 | 562 µmol/kg | 6600 nM | 3.63e-07 cm²/s | 44 | 47.5 µM·h | 17300 nM | 34 | > 49 mM | – | – | – | – | LCK (HT-29 [11]): 0.29; AUC [12]: 105 µM·h; Cmax [13]: 160 µM; LCK (HT-29 [14]): 0.6; half-life [15]: 16.5 min
CCOc1ccc2c(c1)[n+]([O-])c(NCCN1CCCCC1)n[n+]2[O-] | 316 µmol/kg | 1700 nM | – | 169 | 36.3 µM·h | 2200 nM | 116 | > 49 mM | – | – | – | – | Cmax [2]: 9.8 µM; AUC [5]: 10.7 µM·h; half-life [8]: 40.1 min
Cc1ccc2c(c1)[n+]([O-])c(NCCN1C(C)CCCC1C)n[n+]2[O-] (stereo not given) | 421 µmol/kg | 800 nM | 9.45e-07 cm²/s | 159 | 15.4 µM·h | 2800 nM | 126 | 48 mM | – | – | – | – | AUC [16]: 18.3 µM·h; Cmax [17]: 19.6 µM; half-life [18]: 19.1 min
CCOc1ccc2c(c1)[n+]([O-])c(NCCN(C)C)n[n+]2[O-] | 1000 µmol/kg | 800 nM | – | 245 | 50.1 µM·h | 2600 nM | 121 | > 50 mM | – | – | – | – | LCK (HT-29 [19]): 0.09; AUC [20]: 82.3 µM·h; LCK (HT-29 [21]): 0.83; half-life [22]: 31.6 min; Cmax [23]: 85.7 µM
CC(C)Oc1ccc2c(c1)[n+]([O-])c(NCCN(C)C)n[n+]2[O-] | 1330 µmol/kg | 3200 nM | – | 31 | 22.3 µM·h | 6200 nM | 162 | > 55 mM | 102 µM·h | 0.53 | -0.17 | 26.1 min | Cmax [28]: 123 µM
COc1ccc2c(c1)[n+]([O-])c(NCCN(C)C)n[n+]2[O-] | 1000 µmol/kg | 2900 nM | 2.32e-07 cm²/s | 232 | 26.1 µM·h | 7700 nM | 89 | 46 mM | 240 µM·h | 1.84 | 0.15 | 51.5 min | Cmax [28]: 157 µM
COCCOc1ccc2c(c1)[n+]([O-])c(NCCN(C)C)n[n+]2[O-] | 1330 µM/g | 1600 nM | – | 401 | 51.8 µM·h | 5000 nM | 117 | > 51 mM | – | – | – | – | LCK (HT-29 [11]): -0.08; AUC [12]: 257 µM·h; LCK (HT-29 [14]): 0.3; half-life [15]: 44.9 min
CN(C)CCNc1n[n+]([O-])c2ccc(C(C)(C)C)cc2[n+]1[O-] | 421 µmol/kg | 1100 nM | 8.63e-07 cm²/s | 78 | 11.4 µM·h | 3700 nM | 99 | 38 mM | – | – | – | – | AUC [16]: 9.73 µM·h; Cmax [17]: 16.1 µM; half-life [18]: 12.5 min
CN(C)CCNc1n[n+]([O-])c2ccc(OCC3CC3)cc2[n+]1[O-] | 750 µM/g | 2100 nM | – | 101 | 45.1 µM·h | 3800 nM | 35 | 43 mM | 51.3 µM·h | -0.06 | -0.14 | 33.9 min | –
